Here are results for five molecules from ChEMBL document CHEMBL1123708, “Resolved cis- and trans-2-amino-5-methoxy-1-methyltetralins: central dopamine receptor agonists and antagonists” (1987).

Active and inactive are the calls of the source. No cut-off for these calls is given here.

Assay [1] relates to Rattus norvegicus. Briefly: In vivo DOPA accumulation in non pre-treated rat striatal system following s.c. administration. In kind it is functional. The following applies: sc. The procedure, abridged: (§1)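 Rats without pretreatment received test drug sc 65 min and NSD 1015 (100 mg/kg ip) 30 min before death, with saline controls. DOPA was measured in limbic or striatal tissue. Dose for half-maximal change was estimated from 4-5-dose curves (n = 3-5), maximal level as % of control.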

Assay [2] relates to Rattus norvegicus. Briefly: ((+)-UH-232) induced locomotor stimulation was determined in non pretreated rats at a dose of 204 umol/kg by subcutaneous administration. Type of assay: functional.
The test system of assay [3] is Rattus norvegicus. Briefly: ((+)-UH-232) induced locomotor stimulation was determined in non pretreated rats at a dose of 52 umol/kg by subcutaneous administration. In kind it is functional.
For assay [4], the system named is Rattus norvegicus. The assay is described as follows: Change in rectal temperature induced by DiPr-5,6-ADTN at a dose of 204 umol/kg of compound by subcutaneous administration. In kind it is functional. The procedure, abridged:
(§2)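 Rats received DiPr-5,6-ADTN (0.25 μmol/kg sc) 100 min and test compound sc 40 min before death. Rectal temperature change (°C) was recorded between 60 and 100 min after DiPr-5,6-ADTN. Values are mean ± SEM, n = 4, with Student's t test vs DiPr-5,6-ADTN alone.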

The test system of assay [5] is Rattus norvegicus. The assay is described as follows: Locomotory activity was determined in non pretreated rats at a dose of 3.2 umol/kg by subcutaneous administration. Type of assay: functional. In a few lines:
(§3)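 Untreated rats received test drug sc 5 min before a 30-min session in photocell motility meters, with accumulated counts recorded. Activity is expressed as percent of saline controls, mean ± SEM, n = 3-5. Gross behaviour was observed through a semitransparent mirror. Differences from saline controls were assessed by Student's t test.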

The test system of assay [6] is Rattus norvegicus. Briefly: In vivo DOPA accumulation in non pre-treated rat limbic system following s.c. administration. Type of assay: functional. The following applies: sc. The procedure, abridged:
as §1

Assay [7] deals with Rattus norvegicus. Briefly: Change in rectal temperature induced by DiPr-5,6-ADTN at a dose of 52 umol/kg of compound by subcutaneous administration. In kind it is functional. The procedure, abridged: as §2
Assay [8] deals with T1, Dopamine receptor (Rattus norvegicus) (UniProt P25115+P19020+P30729+P18901+P61169). The assay is described as follows: Ability to displace the Dopamine receptor agonist DiPr-5,6-ADTN from rat striatal binding sites in vivo at a dose of 52 umol/kg by subcutaneous administration. Type of assay: organism-based.
Assay [9] has as its system Rattus norvegicus. Briefly: Change in rectal temperature induced by DiPr-5,6-ADTN at a dose of 13 umol/kg of compound by subcutaneous administration. In kind it is functional. In a few lines: as §2
Assay [10] deals with Rattus norvegicus. The assay is described as follows: Induced locomotor stimulation in non pre-treated rats by 52 umol/kg s.c. administration. Type of assay: functional.
The target of assay [11] is T1, Dopamine receptor (Rattus norvegicus). Briefly: In vivo displacement of DiPr-5,6-ADTN from Dopamine receptors in rat striatum. In kind it is organism-based.
The subject of assay [12] is Rattus norvegicus. Briefly: Induced locomotor stimulation was determined in non pretreated rats at a dose of 13 umol/kg by subcutaneous administration. Type of assay: functional.
For assay [13], the system named is Rattus norvegicus. Briefly: Induced locomotor stimulation was determined in non pretreated rats at a dose of 204 umol/kg by subcutaneous administration. In kind it is functional.
Assay [14] deals with Rattus norvegicus. Briefly: ((+)-UH-232) induced locomotor stimulation was determined in non pretreated rats at a dose of 3.2 umol/kg by subcutaneous administration. Type of assay: functional.
Assay [15] deals with T1, Dopamine receptor (Rattus norvegicus). Briefly: Ability to displace the Dopamine receptor agonist DiPr-5,6-ADTN from rat striatal binding sites in vivo at a dose of 52 uM/kg by subcutaneous administration. Type of assay: organism-based.
The subject of assay [16] is Rattus norvegicus. Briefly: Locomotory activity was determined in reserpine pretreated rats at a dose of 52 umol/kg by subcutaneous administration. Value is the accumulation counts/30 min. Type of assay: functional. The procedure, abridged: (§4)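 Rats were given reserpine 5 mg/kg sc 18 h beforehand, then test drug sc immediately before the activity session. Motor activity was recorded by photocells in motility meters as accumulated counts over 30 min, mean ± SEM, n = 3-4. Gross behaviour was watched for signs of stimulation. Reserpine-only controls were included.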

In assay [17] the test system is Rattus norvegicus. The assay is described as follows: Induced locomotor stimulation in non pre-treated rats by 13 umol/kg s.c. administration. Type of assay: functional.
Assay [18] concerns Rattus norvegicus. Briefly: In vivo DOPA accumulation in reserpine pretreated rat limbic system by subcutaneous administration; I denotes inactive. Type of assay: functional, organism-based. The procedure, abridged:
(§5)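 Rats received reserpine (5 mg/kg sc) 18 h, test drug sc 60 min and NSD 1015 (100 mg/kg ip) 30 min before death, with saline controls. Limbic or striatal DOPA was measured. Dose for half-maximal decrease was estimated from 4-7-dose curves (n = 3-5), minimal level as % of control.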

Assay [19] concerns Rattus norvegicus. Briefly: Induced locomotor stimulation was determined in non pretreated rats at a dose of 52 uM/kg by subcutaneous administration. Type of assay: functional. In a few lines:
as §3

Assay [20] relates to Rattus norvegicus. The assay is described as follows: Change in rectal temperature induced by DiPr-5,6-ADTN at a dose of 3.2 umol/kg of compound by subcutaneous administration. Type of assay: functional. In a few lines: as §2
For assay [21], the system named is Rattus norvegicus. The assay is described as follows: In vivo DOPA accumulation in reserpine pretreated rat striatum system by subcutaneous administration; I denotes inactive. Type of assay: functional, organism-based. The procedure, abridged:
as §5

Assay [22] concerns the target T1, Dopamine receptor (Rattus norvegicus). The following applies: 204 uM.
The target is the same in assay [23]. The following applies: 13 uM.
The subject of assay [24] is Rattus norvegicus. The assay is described as follows: In vivo DOPA accumulation in reserpine pretreated rat striatum system by subcutaneous administration; denotes inactive. In kind it is functional, organism-based. The procedure, abridged: as §5
The subject of assay [25] is Rattus norvegicus. The assay is described as follows: In vivo DOPA accumulation in non pretreated rat striatum system by subcutaneous administration; I denotes inactive. Type of assay: functional, organism-based. In a few lines: as §1
Assay [26] relates to Rattus norvegicus. The assay is described as follows: In vivo DOPA accumulation in non pretreated rat limbic system by subcutaneous administration; I denotes inactive. In kind it is functional, organism-based. The procedure, abridged:
as §1

In assay [27] the test system is Rattus norvegicus. The assay is described as follows: Locomotory activity was determined in non pretreated rats at a dose of 52 umol/kg by subcutaneous administration. Type of assay: functional. The procedure, abridged: as §3
Assay [28] deals with T1, Dopamine receptor (Rattus norvegicus). Briefly: Ability to displace the Dopamine receptor agonist DiPr-5,6-ADTN from rat striatal binding sites in vivo at a dose of 13 uM/kg by subcutaneous administration. In kind it is organism-based.
Assay [29] has as its system Rattus norvegicus. Briefly: Locomotory activity was determined in non pretreated rats at a dose of 52 umol/kg by subcutaneous administration. In kind it is functional. The procedure, abridged:
as §3

Assay [30] concerns Rattus norvegicus. Briefly: In vivo DOPA accumulation in reserpine pretreated rat limbic system by subcutaneous administration. Type of assay: functional. The following applies: sc. In a few lines:
as §5

In assay [31] the test system is Rattus norvegicus. The assay is described as follows: In vivo DOPA accumulation in reserpine pretreated rat striatum system by subcutaneous administration. In kind it is functional. The following applies: sc. The procedure, abridged:
as §5

Assay [32] deals with Rattus norvegicus. Briefly: Change in rectal temperature induced by DiPr-5,6-ADTN at a dose of 10 umol/kg of compound by subcutaneous administration. Type of assay: functional. In a few lines:
as §2

For assay [33], the target named is T1, Dopamine receptor (Rattus norvegicus). The assay is described as follows: Ability to displace the Dopamine receptor agonist DiPr-5,6-ADTN from rat striatal binding sites in vivo at a dose of 10 uM/kg by subcutaneous administration. Type of assay: organism-based.
The test system of assay [34] is Rattus norvegicus. The assay is described as follows: In vivo DOPA accumulation in reserpine pretreated rat limbic system by subcutaneous administration. Type of assay: functional. The following applies: sc. In a few lines: as §5
The subject of assay [35] is Rattus norvegicus. The assay is described as follows: Change in rectal temperature induced by DiPr-5,6-ADTN at a dose of 40 umol/kg of compound by subcutaneous administration. In kind it is functional. In a few lines:
as §2

The test system of assay [36] is Rattus norvegicus. Briefly: Locomotory activity was determined in reserpine pretreated rats at a dose of 3.2 umol/kg by subcutaneous administration. Value is the accumulation counts/30 min. In kind it is functional. In a few lines: as §4
Assay [37] has as its system Rattus norvegicus. Briefly: In vivo DOPA accumulation in reserpine pretreated rat striatum system by subcutaneous administration. In kind it is functional. The following applies: sc. In a few lines: as §5
Assay [38] concerns Rattus norvegicus. Briefly: Locomotory activity was determined in non pretreated rats at a dose of 13.4 umol/kg by subcutaneous administration. In kind it is functional. The procedure, abridged: as §3
Assay [39] deals with T1, Dopamine receptor (Rattus norvegicus). The assay is described as follows: Ability to displace the DA receptor agonist DiPr-5,6-ADTN from rat striatal binding sites in vivo at a dose of 40 uM/kg by subcutaneous administration. In kind it is organism-based.

With `CCCN[C@@H]1CCc2c(OC)cccc2[C@@H]1C`, the ED50 – broadly, the dose that gives a 50% effect, or the effect in half of the subjects – came out at 4.4 µmol/kg in the assay on Rattus norvegicus [1] and 4.6 µmol/kg with Rattus norvegicus [6]. The Activity with Rattus norvegicus [2] was found to be 29%; with Rattus norvegicus [3], 54%; in the assay with Rattus norvegicus [5], 132%; in the assay on Rattus norvegicus [10], 159%; in the assay on Rattus norvegicus [12] it was 95%. For the same molecule, the Temperature in the assay with Rattus norvegicus [4] worked out at 0.47 °C; in the assay with Rattus norvegicus [7] it was 1.05 °C; with Rattus norvegicus [9], 1.3 °C. Besides, the Binding turned out to be 41% in assay [8] and 85% in [11].
In the case of `CCCN(CCC)[C@@H]1CCc2c(OC)cccc2[C@@H]1C`, the ED50 with Rattus norvegicus [1] was determined as 9.6 µmol/kg; with Rattus norvegicus [6], 12.8 µmol/kg. Also, the Activity in the assay on Rattus norvegicus [13] amounted to 22%; with Rattus norvegicus [5], 152%; in the assay with Rattus norvegicus [14] it was 105%; in the assay on Rattus norvegicus [16], 4 counts/30 min; in the assay with Rattus norvegicus [17] it was 78%; in the assay with Rattus norvegicus [19] it was 24%. In addition, in the assay with Rattus norvegicus [10], the Activity came out at 70%. Besides, the Body temp change in the assay on Rattus norvegicus [4] is 0.45 °C; in the assay on Rattus norvegicus [7], 0.45 °C; in the assay with Rattus norvegicus [20], -0.03 °C; in the assay on Rattus norvegicus [9] it was 1.4 °C. Moreover, the Binding in assay [15] came to 34%; in assay [22] it was 31%; in assay [23] it was 61%; in assay [11], 83%. The ED50 entry in the assay with Rattus norvegicus [18] and in the assay with Rattus norvegicus [21] was “inactive” in each case.
Turning to `CCCN[C@H]1CCc2c(OC)cccc2[C@H]1C`, the ED50 result in the assay with Rattus norvegicus [24], with Rattus norvegicus [25], with Rattus norvegicus [26] and in the assay with Rattus norvegicus [18] was “inactive” each time. The Activity is 113% with Rattus norvegicus [5], 12 counts/30 min with Rattus norvegicus [16] and 119% in the assay with Rattus norvegicus [27].
With `CCCN(CCC)[C@H]1CCc2c(O)cccc2[C@@H]1C`, in assay [28], the Binding was determined as 91%. Further, the Activity with Rattus norvegicus [29] is 74%; in the assay with Rattus norvegicus [5], 79%; with Rattus norvegicus [16], 19 counts/30 min; with Rattus norvegicus [17] it was 92%. The ED50 in the assay on Rattus norvegicus [30] was 7.3 µmol/kg; in the assay with Rattus norvegicus [31], 7.9 µmol/kg. This molecule came in with a Body temp change in the assay with Rattus norvegicus [9] of -0.83 °C.
Consider `CCCN(CCC)[C@H]1CCc2c(O)cccc2[C@H]1C`, for which the ED50 in the assay with Rattus norvegicus [1] was found to be 0.84 µmol/kg; with Rattus norvegicus [34], 0.3 µmol/kg; in the assay on Rattus norvegicus [6], 0.84 µmol/kg; in the assay with Rattus norvegicus [37], 0.34 µmol/kg. Besides, the results for the Body temp change in the assay on Rattus norvegicus [32] and in the assay on Rattus norvegicus [35] were 0.1 °C and -0.2 °C, respectively. The results for the Binding in assay [33] and in [39] were 90% and 37%, respectively. The Activity was found to be 65% in the assay with Rattus norvegicus [5], 121 counts/30 min in the assay with Rattus norvegicus [36] and 171% with Rattus norvegicus [38].
